Blank lines part the entries; values can stand above or below the compound they belong to. Active and inactive are the calls of the source. No cut-off for these calls is given here.
Experiments:
[1] = biological target: T1, Gastrin/cholecystokinin type B receptor (Homo sapiens, UniProt P32239); experiment: Displacement of CCK-8 from human Cholecystokinin type B receptor expressing CHO cell membranes; details: for Log IC50: cho
T1 sequence (P32239 whole entry): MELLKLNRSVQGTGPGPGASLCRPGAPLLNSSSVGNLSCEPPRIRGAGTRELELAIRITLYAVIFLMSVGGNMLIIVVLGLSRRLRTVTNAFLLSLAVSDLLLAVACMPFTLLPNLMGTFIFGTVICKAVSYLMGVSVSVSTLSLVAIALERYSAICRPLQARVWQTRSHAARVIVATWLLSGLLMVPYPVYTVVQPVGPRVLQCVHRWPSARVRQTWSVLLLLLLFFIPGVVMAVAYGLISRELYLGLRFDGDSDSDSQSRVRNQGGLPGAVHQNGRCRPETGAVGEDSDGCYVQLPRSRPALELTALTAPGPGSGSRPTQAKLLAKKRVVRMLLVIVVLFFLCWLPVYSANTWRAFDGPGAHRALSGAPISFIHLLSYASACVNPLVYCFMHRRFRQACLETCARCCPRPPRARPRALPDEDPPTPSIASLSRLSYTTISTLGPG

[2] = biological target: T2, Cholecystokinin receptor type A (Homo sapiens, UniProt P32238); experiment: Displacement of CCK-8 from CHO cell membranes expressing human Cholecystokinin type A receptor; details: for Log IC50: cho
T2 sequence (P32238 whole entry): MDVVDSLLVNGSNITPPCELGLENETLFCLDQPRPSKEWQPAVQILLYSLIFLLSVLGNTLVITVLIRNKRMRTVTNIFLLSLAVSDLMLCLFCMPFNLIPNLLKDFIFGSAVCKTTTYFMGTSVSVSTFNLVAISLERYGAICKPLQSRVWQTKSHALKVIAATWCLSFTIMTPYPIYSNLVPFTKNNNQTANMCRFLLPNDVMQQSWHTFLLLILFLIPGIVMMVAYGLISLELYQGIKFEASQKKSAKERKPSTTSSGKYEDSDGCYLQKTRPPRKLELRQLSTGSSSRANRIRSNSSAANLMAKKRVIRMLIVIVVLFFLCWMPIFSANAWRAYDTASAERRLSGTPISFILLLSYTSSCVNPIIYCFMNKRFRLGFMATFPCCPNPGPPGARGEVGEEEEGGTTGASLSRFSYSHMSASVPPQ

[3] = organism: Cavia porcellus; experiment: Effective concentration required to induce contraction of guinea pig gall bladder
[4] = biological target: T3, Cholecystokinin receptor type A (Cavia porcellus, UniProt Q63931); experiment: Antagonist activity against CCK-8 induced responses in guinea pig gall bladder was determined; assay type: functional, tissue-based; details: for Kb: read-out: pA2 (converted)
T3 sequence (Q63931 whole entry): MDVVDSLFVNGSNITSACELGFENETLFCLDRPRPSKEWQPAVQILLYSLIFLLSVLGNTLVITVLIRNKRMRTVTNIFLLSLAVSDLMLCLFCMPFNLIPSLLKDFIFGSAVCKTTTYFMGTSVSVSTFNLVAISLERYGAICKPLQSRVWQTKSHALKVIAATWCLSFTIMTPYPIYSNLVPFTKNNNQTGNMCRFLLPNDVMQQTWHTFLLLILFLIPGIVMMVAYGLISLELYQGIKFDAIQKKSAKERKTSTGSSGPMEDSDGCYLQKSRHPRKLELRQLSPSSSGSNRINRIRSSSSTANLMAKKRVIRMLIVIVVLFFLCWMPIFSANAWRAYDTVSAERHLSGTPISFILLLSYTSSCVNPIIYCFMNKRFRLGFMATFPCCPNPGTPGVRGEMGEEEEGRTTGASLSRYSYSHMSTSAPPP
How it was run: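 Isolated guinea pig gallbladder rings in physiological salt solution at 37 °C, 95% O2/5% CO2, pH 7.4, under 1 g resting tension, with isometric force recording. Tissues from at least three animals were incubated 60 min with antagonist (three to five concentrations), then given a cumulative sulfated CCK-8 curve. Paired untreated tissue served as time/solvent control for the concentration ratio. pA2 was derived by Schild analysis.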

[5] = organism: Cavia porcellus; experiment: Percent contraction induced by compound at […] in guinea pig gall bladder was determined; Inactive; assay type: functional
[6] = organism: Cavia porcellus; experiment: Percent contraction induced by compound at […] in guinea pig gall bladder was determined; assay type: functional

Compound: CC(=O)N[C@@H](Cc1c[nH]c2ccccc12)C(=O)NC(Cc1ccc(NC(=O)Nc2ccccc2C)cc1)C(=O)N[C@@H](CC(=O)O)C(=O)N[C@H](Cc1ccc(C)cc1)C(N)=O (stereo not given in full)
- Activity [5]: inactive

Compound: CC(=O)N[C@@H](Cc1c[nH]c2ccccc12)C(=O)N[C@@H](CCCCNC(=O)Nc1ccccc1Cl)C(=O)N[C@@H](CC(=O)O)C(=O)N[C@@H](Cc1ccc(C)cc1)C(N)=O [listing 1 of 2 here]
- Activity [6]: 117%

Compound: Cc1cccc(NC(=O)N[C@@H]2N=C(c3ccccc3)c3ccccc3N(C)C2=O)c1 [L-365260]
- IC50 [2]: 158 nM

Compound: CC(=O)N[C@@H](Cc1c[nH]c2ccccc12)C(=O)NC(Cc1ccc(NC(=O)Nc2ccccc2Cl)cc1)C(=O)N[C@@H](CC(=O)O)C(=O)N[C@H](Cc1ccc(C)cc1)C(N)=O (stereo not given in full)
- Activity [5]: inactive

Compound: CC(=O)N[C@@H](Cc1c[nH]c2ccccc12)C(=O)N[C@@H](CCCCNC(=O)Nc1ccccc1C)C(=O)N[C@@H](CC(=O)O)C(=O)N[C@@H](Cc1ccc(C)cc1)C(N)=O [listing 2 of 2 here]
- Activity [6]: 105%

Further lines, with some results ahead:

- IC50 [1]: 5010 nM
- IC50 [2]: 20 nM
- EC50 [3]: 1.58 nM
Compound: CC(=O)N[C@@H](Cc1c[nH]c2ccccc12)C(=O)N[C@@H](CCCCNC(=O)Nc1ccccc1C)C(=O)N[C@@H](CC(=O)O)C(=O)N[C@@H](Cc1ccc(C)cc1)C(N)=O [listing 1 of 2 here]

- IC50 [1]: 63100 nM
- IC50 [2]: 100 nM
- Kb [4]: 79.4 nM
Compound: CC(=O)N[C@@H](Cc1c[nH]c2ccccc12)C(=O)N[C@@H](Cc1ccc(NC(=O)Nc2ccccc2Cl)cc1)C(=O)N[C@@H](CC(=O)O)C(=O)N[C@@H](Cc1ccc(C)cc1)C(N)=O

- Log IC50 [1]: -4.3
- Log IC50 [2]: -7.2
- pA2 [4]: 7.4
Compound: CC(=O)N[C@H](Cc1c[nH]c2ccccc12)C(=O)NC(Cc1cccc(NC(=O)Nc2ccccc2C)c1)C(=O)N[C@H](CC(=O)O)C(=O)N[C@@H](Cc1ccc(C)cc1)C(N)=O (stereo not given in full)
- Activity [5]: inactive

- IC50 [1]: 100000 nM
- IC50 [2]: 31.6 nM
- Kb [4]: 39.8 nM
Compound: CC(=O)N[C@@H](Cc1c[nH]c2ccccc12)C(=O)N[C@@H](Cc1ccc(NC(=O)Nc2ccccc2C)cc1)C(=O)N[C@@H](CC(=O)O)C(=O)N[C@@H](Cc1ccc(C)cc1)C(N)=O

- Log IC50 [1]: -5
- Log IC50 [2]: -7
- pA2 [4]: 7.2
Compound: CC(=O)N[C@@H](Cc1c[nH]c2ccccc12)C(=O)NC(Cc1cccc(NC(=O)Nc2ccccc2C)c1)C(=O)N[C@@H](CC(=O)O)C(=O)N[C@H](Cc1ccc(C)cc1)C(N)=O (stereo not given in full)
- Activity [5]: inactive

- Log IC50 [1]: -6
- Log IC50 [2]: -8.3
- EC50 [3]: 0.501 nM
Compound: CC(=O)N[C@@H](Cc1c[nH]c2ccccc12)C(=O)N[C@@H](CCCCNC(=O)Nc1ccccc1Cl)C(=O)N[C@@H](CC(=O)O)C(=O)N[C@@H](Cc1ccc(C)cc1)C(N)=O [listing 2 of 2 here]
